The values that follow come from paper PMC7947324 (Pharmacology Research & Perspectives, 2021).

“Also recorded” adds a separate entry of the source.

In assay [1] the test system is INS‐1 (832/3) cells. The assay is described as follows: Relative gene expression by qPCR in INS‐1. Particulars: for Ptges expression vs. control: 2^ΔΔCt method, AA enrichment alone or 10 ng/ml IL‐1β. It is filed as cell-based, rat. For orientation: In qPCR the cycle at which signal appears reflects the starting amount.
Assay [2] has as its system INS‐1 (832/3) cells. The assay is described as follows: Membrane phospholipid AA and EPA composition of INS‐1. Format: cell-based, rat. Particulars: 100 μM AA‐enriched medium, 48 h.
Assay [3] deals with INS‐1 (832/3) cells. Nature of the assay: INS‐1. It is filed as cell-based, rat. Particulars: for effect of antagonist on the PGE2 dose–response (GSIS): 10 µM antagonist, PGE2 1 pM to 50 μM; for effect of antagonist on the sulprostone dose–response (GSIS): sulprostone 1 pM to 50 μM; for reduction of GSIS at high concentration compared with PGE2: 50–100 µM; for concentration from which the agonist reduces GSIS / effect of agonist on GSIS (dose–response): agonist alone; for effect of agonist on GSIS (dose–response): 1 pM to 50 or 100 μM, 16.7 mM glucose. Summed up: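 INS‐1 (832/3) cells (passage 35 or below) plated and cultured 72 h before GSIS. Agonists tested from 1 pM to 10, 50 or 100 µM, with or without 20 µM EP3 antagonist or 10 µM other EP antagonists. Insulin measured by in‐house ELISA and expressed relative to 16.7 mM glucose. N = 3–5 independent experiments, mean ± SEM, two‐way ANOVA with Holm–Sidak.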

The next assay concerns rat EP1 receptor. Particulars: cited from earlier work.
The next assay deals with rat EP3 receptor. Particulars: cited from earlier work.
Assay [4] deals with mouse DP2 receptor. The assay is described as follows: Published agonism at mouse DP2 receptor. Particulars: from published pKi values of Table 3. Format: biochemical.
Assay [5] relates to mouse DP2 receptor. Particulars: ref Table 3; cited from earlier work.
Assay [6] concerns INS‐1 (832/3) cells. Particulars: cited from earlier work.
In assay [7] the test system is INS‐1 (832/3) cells. Nature of the assay: Total insulin content of INS‐1. Format: cell-based, rat. Particulars: 10 ng/ml, regardless of fatty acid treatment. Summed up: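 Cells at 70% confluence were cultured 48 h in medium with 1% fatty acid‐free BSA, with or without 100 μM AA, then 24 h with vehicle or 10 ng/ml IL‐1β. Assay groups were 1.7 mM glucose, 16.7 mM glucose, 16.7 mM + 10 nM agonist, and 16.7 mM + 20 µM EP3 antagonist. Secreted insulin was given as percent of content; content and secretion by in‐house ELISA. N = 3–4, mean ± SEM, two‐way ANOVA with Holm–Sidak.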

Assay [8] concerns INS‐1 (832/3) cells. Nature of the assay: PGE2 production. Particulars: BSA or AA cultured cells, 10 ng/mL IL‐1β or vehicle. It is filed as cell-based, rat.

As for `CCCCC/C=C\C/C=C\C/C=C\C/C=C\CCCC(=O)O` [AA, arachidonic acid], the “Ptges expression vs. control” value with INS‐1 (832/3) cells [1] is recorded as ~ 3.5 fold. Besides, in the assay on INS‐1 (832/3) cells [2], the “AA abundance in membrane phospholipids vs controls” value was determined as 4 fold and the “AA:EPA ratio vs controls” value is given as 25 fold.
Take `O=C(O)CC/C=C\CC[C@H]1[C@H](N2CCOCC2)C(=O)C[C@H]1OCc1ccc(-c2ccccc2)cc1` [AH2384B]: the “effect of antagonist on the PGE2 dose–response (GSIS)” value in the assay on INS‐1 (832/3) cells [3] is “excluded from mediating the effect of PGE2 on GSIS”. Moreover, the “effect of antagonist on the sulprostone dose–response (GSIS)” value in the assay with INS‐1 (832/3) cells [3] (10 μM antagonist) is “neither SC51089, AH2384B, SC19220, nor L161,982 affecting the sulprostone dose–response”.
For the compound `CCC#CC[C@H](C)[C@H](O)C#C[C@@H]1[C@H]2C/C(=C/COCC(=O)O)C[C@H]2C[C@H]1O` [Cicaprost, cicaprost], in the assay on INS‐1 (832/3) cells [3], the “reduction of GSIS at high concentration compared with PGE2” value (shortened to “reduction of GSIS at high concentration”) is listed as “nearly reaching the maximal potency of PGE2” and the “concentration from which the agonist reduces GSIS” value worked out at 1 µM.
On to `CC#CCC(C)[C@H](O)/C=C/[C@@H]1[C@H]2C/C(=C/CCCC(=O)O)C[C@H]2C[C@H]1O` (stereo partly drawn) [Iloprost, iloprost], for which the “effect of agonist on GSIS (dose–response)” value (shortened to “effect of agonist on GSIS”) in the assay with INS‐1 (832/3) cells [3] is “dose‐dependently reduces GSIS; also recorded: significantly reduce INS‐1 cell GSIS”. Also, the “agonist type at rat EP1 receptor” value with rat EP1 receptor is “only a partial agonist”. Further, the “agonist type at rat EP3 receptor” value in the assay with rat EP3 receptor is recorded as “full agonist”.
Regarding `COc1ccc2c(c1)c(CC(=O)O)c(C)n2C(=O)c1ccc(Cl)cc1` [Indomethacin, indomethacin], the “effect of agonist on GSIS” value in the assay on INS‐1 (832/3) cells [3] is “no significant effect”; in the assay on INS‐1 (832/3) cells [3] (listed as indomethacin), “no effect on GSIS”.
Turning to `CCCCc1nn(-c2ccccc2C(F)(F)F)c(=O)n1Cc1ccc(-c2ccccc2S(=O)(=O)NC(=O)c2sccc2C)cc1` [L161,982], the “effect of antagonist on the PGE2 dose–response (GSIS)” value in the assay on INS‐1 (832/3) cells [3] is listed as “excluded from mediating the effect of PGE2 on GSIS”. In the assay on INS‐1 (832/3) cells [3] (10 μM antagonist), the “effect of antagonist on the sulprostone dose–response (GSIS)” value is reported as “neither SC51089, AH2384B, SC19220, nor L161,982 affecting the sulprostone dose–response”.
As to `COc1ccc(Br)cc1S(=O)(=O)NC(=O)/C=C/c1ccccc1Cc1ccc2ccccc2c1` [L798,106], the “effect of antagonist on GSIS reduced by PGD2, PGF2α, cicaprost or U‐46619” value with INS‐1 (832/3) cells [3] (20 μM L798,106) is “fully restores INS‐1 (832/3) GSIS”. In the assay on INS‐1 (832/3) cells [3] (20 µM, AA enrichment and 10 ng/ml IL‐1β pretreatment), the “increase in GSIS vs. 16.7 mM glucose alone” value is recorded as ~ 30%. The “effect of antagonist alone on GSIS” value in the assay with INS‐1 (832/3) cells [3] (20 µM, no IL‐1β treatment, control and AA‐enriched cells) is listed as “no potentiating effect; also recorded: unaffected”. The “increase of the IC50 for PGE2 (reduction of GSIS) by antagonist” value in the assay with INS‐1 (832/3) cells [3] (PGE2 1 pM to 10 μM with and without 20 μM L798,106) is listed as “over 100 fold”.
With `CCCCC[C@H](O)/C=C/[C@H]1C(=O)C[C@H](O)[C@@H]1C/C=C\CCCC(=O)O` [PGD2], in the assay with INS‐1 (832/3) cells [3], the “reduction of GSIS at high concentration” value is reported as “nearly reaching the maximal potency of PGE2” and the “concentration from which the agonist reduces GSIS” value is listed as 1 µM.
For `CCCCC[C@H](O)/C=C/[C@H]1[C@H](O)CC(=O)[C@@H]1C/C=C\CCCC(=O)O` [PGE2], the “potentiation of GSIS” value in the assay with INS‐1 (832/3) cells [3] (10 nM, AA‐enriched cells pretreated with IL‐1β) is on record as “approximately twofold”. Moreover, the “effect on GSIS” value with INS‐1 (832/3) cells [3] (10 nM, IL‐1β‐treated control (BSA) cells) is “no further inhibitory effect”; with INS‐1 (832/3) cells [3] (10 nM, cells without IL‐1β, with or without AA enrichment) it was “blunts INS‐1 (832/3) GSIS regardless of AA enrichment”. Also, the “effect of agonist on GSIS” value with INS‐1 (832/3) cells [3] is listed as “reduces INS‐1 (832/3) GSIS in a dose‐dependent manner; also recorded: significantly reduce INS‐1 cell GSIS”. Also, the “maximal reduction in GSIS” value with INS‐1 (832/3) cells [3] (maximal potency) is ~ 60%. Besides, in the assay on mouse DP2 receptor [4], the “reduced potency at DP2 as compared to EP3” value is given as ~ 3000 fold. Also, the “agonist type at mouse DP2 receptor” value in the assay with mouse DP2 receptor [5] is “full agonist”.
For `CC/C=C\C[C@H](O)/C=C/[C@H]1[C@H](O)CC(=O)[C@@H]1C/C=C\CCCC(=O)O` [PGE3], the “effect on INS‐1 cell GSIS” value with INS‐1 (832/3) cells [6] is given as “significantly reduce INS‐1 cell GSIS”.
As to `CCCCC[C@H](O)/C=C/[C@H]1[C@H](O)CC(=O)[C@@H]1CCCCCCC(=O)O` [PGE 1], the “effect on INS‐1 cell GSIS” value with INS‐1 (832/3) cells [6] is “significantly reduce INS‐1 cell GSIS”.
Take `CCCCC[C@H](O)/C=C/[C@@H]1[C@@H](C/C=C\CCCC(=O)O)[C@@H](O)C[C@H]1O` [PGF2α]: in the assay with INS‐1 (832/3) cells [3], the “reduction of GSIS at high concentration” value is given as “nearly reaching the maximal potency of PGE2” and the “concentration from which the agonist reduces GSIS” value is listed as 1 µM.
`CC(=O)NNC(=O)N1Cc2ccccc2Oc2ccc(Cl)cc21` [SC19220]: in the assay with INS‐1 (832/3) cells [3], the “effect of antagonist on the PGE2 dose–response (GSIS)” value is “neither of two EP1 antagonists, SC19220 or SC51089, affect the PGE2 dose–response”. Also, the “effect of antagonist on the sulprostone dose–response (GSIS)” value with INS‐1 (832/3) cells [3] (10 μM antagonist) is given as “neither SC51089, AH2384B, SC19220, nor L161,982 affecting the sulprostone dose–response”.
Take `CS(=O)(=O)NC(=O)CCC/C=C\C[C@H]1C(=O)C[C@@H](O)[C@@H]1/C=C/[C@@H](O)COc1ccccc1` [Sulprostone, sulprostone]: the “effect of agonist on GSIS” value with INS‐1 (832/3) cells [3] is “nearly identical results as with PGE2; also recorded: significantly reduce INS‐1 cell GSIS”.
For “IL‐1β: Interleukin‐1β, cytokine used at 10 ng/ml to mimic the diabetic state and induce PGE2 production”, in the assay with INS‐1 (832/3) cells [1] (10 ng/ml IL‐1β), the Ptger1 expression result is recorded as “unaffected”, the Ptger3 expression upregulation was ~ 6 fold, the Ptger4 expression upregulation was ~ 10 fold and the Ptges2 expression induction is on record as ~ 2 fold. For the same compound, in the assay on INS‐1 (832/3) cells [1] (10 ng/ml IL‐1β), the Ptges3 expression induction is listed as ~ 2.5 fold, the Ptgs1 expression induction was 2–4 fold and the Ptgs2 expression induction is recorded as ~ 10 fold. Further, the “Ptges expression vs. control” value with INS‐1 (832/3) cells [1] was ~ 100 fold. In the assay on INS‐1 (832/3) cells [7], the “reduction of insulin content” value is recorded as about 50%. Also, the “substrate‐dependent PGE2 production” value with INS‐1 (832/3) cells [8] was “only induced with IL‐1β treatment”.
With PF‐04418948, in the assay on INS‐1 (832/3) cells [3], the “effect of antagonist on the PGE2 dose–response (GSIS)” value is given as “no effect”.
Take SC51089: the “effect of antagonist on the PGE2 dose–response (GSIS)” value with INS‐1 (832/3) cells [3] is “neither of two EP1 antagonists, SC19220 or SC51089, affect the PGE2 dose–response”. Moreover, the “effect of antagonist on the iloprost dose–response curve (GSIS)” value with INS‐1 (832/3) cells [3] (10 μM antagonist, iloprost 1 pM to 100 μM) was “no effect”. In addition, in the assay on INS‐1 (832/3) cells [3] (10 μM antagonist), the “effect of antagonist on the sulprostone dose–response (GSIS)” value was “neither SC51089, AH2384B, SC19220, nor L161,982 affecting the sulprostone dose–response”.
